From PubChem BioAssay
An excerpt weighted towards active compounds, which were near 1.8% of everything screened.
M4 PAM – CHRM4 positive allosteric modulation. CHO-K1 hM4/Gqi5, Fluo-8 calcium fluorescence, ACh EC20; 0% = ACh EC20, 100% = maximal ACh. 360,000 compounds, 0.4% hits. AID 624126. activation, % at 3 µM;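 active = activation above its plate's cutoff, the mean activation of sample wells plus 3 SD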
Target sequence (P08173 whole entry, looked up): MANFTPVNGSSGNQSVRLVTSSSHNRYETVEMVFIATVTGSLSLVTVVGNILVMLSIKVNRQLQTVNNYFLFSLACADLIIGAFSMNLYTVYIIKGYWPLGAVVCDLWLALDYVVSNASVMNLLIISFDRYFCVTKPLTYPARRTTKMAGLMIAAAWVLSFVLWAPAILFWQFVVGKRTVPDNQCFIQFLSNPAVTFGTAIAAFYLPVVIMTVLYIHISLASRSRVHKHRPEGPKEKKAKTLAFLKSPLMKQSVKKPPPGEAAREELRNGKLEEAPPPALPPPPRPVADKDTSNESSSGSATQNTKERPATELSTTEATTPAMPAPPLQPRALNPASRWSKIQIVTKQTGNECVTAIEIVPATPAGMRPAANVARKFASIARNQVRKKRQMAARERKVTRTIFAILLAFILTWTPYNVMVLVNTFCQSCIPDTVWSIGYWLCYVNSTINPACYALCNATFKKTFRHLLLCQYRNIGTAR
CHRM4 antagonist – antagonists of human muscarinic M4 receptor (CHRM4) | P08173 | CHO-hM4 cells, ACh EC80, Fluo-8 calcium fluorescence | inhibition, % at 3 µM | 360,000 compounds, 0.73% hits;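 active = inhibition above its plate's cutoff, the mean inhibition of sample wells plus 3 SD, cut at about 27% in these data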
M5 antag – blocks acetylcholine activation of human M5 receptor | P08912 | inhibition, % at 3 µM | CHO-hM5 cells, Fluo-8 calcium fluorescence, ACh EC80 | AID 624040 | 360,000 compounds, 0.59% hits;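 active = inhibition above a per-plate cutoff, the mean of that plate's test compounds plus 3 SD, cut at about 27% in these data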
M5 PAM – CHRM5 positive allosteric modulation. P08912. CHO-K1 hM5, Fluo-8 calcium, ACh EC20 PAM; 0% = ACh EC20, 100% = ACh EC100. activation, % at 3 µM. 360,000 compounds, 0.3% hits. AID 624038;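 active = activation above the run cutoff, the mean activation of all test compounds plus 3 SD, cut at about 18% in these data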
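System: CHO-K1 hM5 cells. Reagent: acetylcholine, EC20 level. Compound dosing: single dose, 3 µM nominal final test concentration. Timing: Post-acetylcholine fluorescence recording 140 s. Detection: Fluo-8 calcium fluorescence. Read-out: % activation, ACh-normalized. Benchmarks: ACh EC20 and EC100 wells. Repeats: singlicate, one well per test compound.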
M5 ag – CHRM5 agonism in calcium assay; activation, % at 3 µM; 360,000 compounds, 0.19% hits; CHO-K1 hM5 cells, Fluo-8 calcium fluorescence; 0% DMSO wells, 100% maximal acetylcholine response;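 active = activation above the run's mean over test compounds plus 3 SD, cut at about 23% in these data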;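 note: signal is peak over basal fluorescence ratio across the kinetic read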
CHRM4 agonist – CHRM4 agonism in calcium assay | P08173 | CHO-K1 hM4/Gqi5, Fluo-8 calcium fluorescence; vehicle 0%, full acetylcholine response 100% | activation, % at 3 µM | 360,000 compounds, 0.14% hits;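 active = activation above the run mean over all test wells plus 3 SD, cut at about 32% in these data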;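 note: peak over basal fluorescence ratio per well then scaled between controls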
Of the large screens only hits and unclear results are named; the others gave an inactive call.

S=C1N(c2ccccc2)C(c2ccc(Cl)cc2)N2CCCN12 (centres undefined)	CHRM4 antagonist 42
Oc1ccc(C23CCCC2C2(CCCC2)c2ccc(O)cc2O3)c(O)c1 (centres undefined)	CHRM4 agonist 59
CC(=O)Nc1ccc(S(=O)(=O)Nc2ccc(-n3cnnn3)cc2)cc1	none
Cc1cccc(C(=O)Nc2ccc(C(=O)/C=C/c3ccncc3)cc2)c1	CHRM4 antagonist 33
C/C(=N\OCC(=O)N/N=C/c1ccc(C)cc1O)c1cccs1	M5 PAM 33
CC[N+]1(C)CCC(O)(/C=C/c2ccccc2)C(C(=O)/C=C/c2ccccc2)C1 (centres undefined)	none
CC1=C/C(=N\OS(=O)(=O)c2ccccc2)C(C)=CC1=O	CHRM4 antagonist 70, M5 antag 66, M5 ag 44
CCOc1ccc(/C=C/[N+](=O)[O-])c2ccccc12	CHRM4 antagonist 39.7, M5 antag 86.1, M5 ag 54.1
CC[N+](C)(CC)CCC/C(=N/O)C(O)(c1ccccc1)c1ccccc1	CHRM4 antagonist 33.4
Cc1cccc(C)c1C(=NCCN(C)C)c1ccccc1	M5 antag 48
CCOC(=O)/C=c1\s/c(=C\c2ccc(-c3ccccc3)cc2)c(=O)n1CC(=O)NCc1ccc2c(c1)OCO2	none
Nc1ccc2ccc(O)cc2c1	none
Cc1ccc(CC2SC(N)=NC2=O)cc1 (centres undefined)	M4 PAM 20
COc1cc(NCCCC(C)N)c2ncccc2c1 (centres undefined)	M5 PAM 22.1
CCOC(=O)/C=c1\s/c(=C\c2ccc(C)cc2)c(=O)n1CC(=O)NCc1ccco1	M4 PAM 18.9
Cc1ccccc1S(=O)(=O)NC(=O)C1(C)CCN1C(=O)CC1CCCC1 (centres undefined)	none
N#CC1=C(SCC(N)=O)NC2=C(C(=O)c3ccccc32)C1c1ccc(Cl)cc1 (centres undefined)	none
N#Cc1c(N)c(C#N)c(-c2ccc3c(c2)OCO3)c2c1CCCC2	M4 PAM 39.1, M5 PAM 23.1
COc1ccc2noc3c2c1C(=O)c1ccccc1-3	CHRM4 antagonist 36.5, M5 antag 27.9, M5 ag 51.4, CHRM4 agonist 59.3
CCN(CC(=O)NC(C)(C)C)C(=O)CCl	none
Clc1ccc(C(CCN2CCCC2)Cc2ccccc2)cc1 (centres undefined)	CHRM4 antagonist 32
N#CCCn1cc(/C=N/O)c(-c2ccccc2)n1	none
Cc1cccc(C(=O)Nc2ccc(C(=O)/C=C/c3cccnc3)cc2)c1	none
N#C/C(=C/c1ccncc1)c1nc2ccccc2s1	M5 antag 30, M5 ag 26
N#Cc1cccc(NC(=O)CSc2ccc3c4c(cccc24)C(=O)c2ccccc2-3)c1	M5 antag 32.8
CCC(C)C(CO)NCCCn1cnc2c(OCc3ccccc3)ncnc21 (centres undefined)	none
O=[N+]([O-])c1cc2cccnc2c2ncccc12	M4 PAM 12.3
COc1ccc(C(CNc2ncnc3sc(C)c(C)c23)N(C)C)cc1 (centres undefined)	none
Fc1ccc(/C=C2\CCCC3=C2Nc2ncnn2C3c2ccc(F)cc2)cc1 (centres undefined)	CHRM4 antagonist 28
O=C(NCc1ccco1)c1ccc(CN2CCOCC2)cc1	M5 PAM 19
Cc1ccc(NS(=O)(=O)c2ccc(C(=O)N3CC(C)OC(C)C3)cc2)cc1 (centres undefined)	M5 ag 31
Cc1c(C(=O)N2CCN(c3ccccn3)CC2)oc2c1C(=O)CC(C)(C)C2	none
O=C(Cc1ccc(NC2=NC3CS(=O)(=O)CC3S2)cc1)NCc1ccccc1Cl (centres undefined)	M4 PAM 16
CC(=O)c1sc2nc(C)cc(C)c2c1N	none
